We go through 14 compounds from PubChem BioAssay.

Activity calls are given as the source filed them.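 How the source made its calls, unless noted: active means fluorescence slope after compound addition differing from the mean of all tested samples at 99.7% confidence, mostly higher but some lower; inactive means the rest.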

Test [1] can be described thus: inhibitors of TNFa-induced NFkB p65 translocation, primary screen, imaging, HUVEC, MLSMR starter and 10KST1 sets (AID 438;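 active means inhibition above 20% together with a positive visual image hit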;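 further: compound added about 3h40 before a 20 min TNFalpha stimulation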;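 on inhibition: signal is the nuclear over cytoplasmic p65 intensity ratio per well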). As to conditions: HUVEC TNFa-induced p65 nuclear translocation; cell count: measured here: nuclei count (cytotoxicity indicator), at 2.08 µM; inhibition: at 2 µM, stronger effect = higher value, 0% TNFa-plus-vehicle, 100% no-TNFa wells.
Test [2] can be described thus: inhibitors of mutant huntingtin aggregation, primary screen, imaging, exon1htt(103Q)mCFP cells, high-content imaging (AID 483;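 active means visual image review flags a hit and inhibition of aggregation exceeds 20%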;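 further: compound exposure lasted 3 days before fixation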;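 on nuclei count: percent of the per-plate median nuclei count of sample wells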). As to conditions: exon1htt(103Q)mCFP cell line, aggregate imaging, at 2 µM; inhibition of aggregation: stronger effect = higher value; nuclei count: measured here: cell count, toxicity.
Test [3] is described as follows: inhibitors of E-selectin induction by TNFa, primary screen, imaging, HUVEC, immunofluorescence, MLSMR starter and 10KST1 sets (AID 487;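 active means visually confirmed hit in the image check and inhibition above 20%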;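 on inhibition: signal is fraction of cell area covered by stained E-selectin grains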;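 on nuclei count: 100% = median nuclei count of all wells on the same plate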). To be noted: HUVEC TNFalpha-induced E-selectin immunofluorescence imaging, at 2 µM; inhibition: stronger effect = higher value; nuclei count: measured here: cell number, toxicity.
The target in test [4] is Voltage-gated potassium channel subunit beta-2 (Rattus norvegicus) (UniProt P62483). The experiment in a line: KvBeta enzyme negative modulators, primary screen, biochemical, NADPH fluorescence (AID 622;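 active means fluorescence slope higher than the sample average by over 3 SD, cut at about -0.22 in these data, passing the limit was not always enough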;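 further: slope of raw intensity against log time taken from 70 to 1610 s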). To be noted: recombinant KvBeta, 4-cyanobenzaldehyde reduction, at 10 µM, stronger effect = higher value.
For test [5] the target is unchanged. The experiment in a line: KvBeta positive modulators, primary screen, biochemical, NADPH fluorescence (AID 623;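 active means NADPH fluorescence slope more negative than the mean of all samples by about 3 SD, 99.7% confidence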;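 further: fluorescence intensity change per second fitted from 20 to 320 s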). To be noted: Recombinant KvBeta, NADPH fluorescence decrease slope, 10 min; at 10 µM; stronger effect = lower value.
The target of test [6] is Muscarinic acetylcholine receptor M4 (Homo sapiens) (UniProt P08173). The experiment in a line: compounds altering M4/GIRK thallium flux, either direction, primary screen, M4 allosteric agonist project, cell-based, HEK293 M4/GIRK, BTC-AM (AID 625).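 Further: thallium influx through GIRK channels coupled to M4 in HEK293 cells with BTC-AM dye.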 To be noted: at 10 µM, actives lie on both sides. An outline of the steps: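 Material: M4/GIRK1/GIRK2 stable HEK293 cell line. Medium: pH 7.3 thallium assay buffer. Dosing: single compound concentration, 10 µM final. Schedule: 1 h dye loading, 2 min kinetic read. Measured by: kinetic fluorescence with BTC-AM dye. Read-out: post-addition slope, 15–24 s, of baseline-normalized fluorescence. Benchmarks: carbachol and DMSO controls.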

Test [7] in a line: inhibitors of Sendai virus-induced IRF3 signaling, primary screen, TLR/RLR signaling modifier project, cell-based, Sendai virus stimulus, luciferase, 10K MLSCN set (AID 602276;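 active means inhibition at or above 50% at 10 µM; inactive means inhibition below 50%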;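 further: firefly luciferase from ISG56 promoter only with Renilla not read in this screen; 0% = Sendai virus plus DMSO and 100% = medium plus DMSO without virus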). To be noted: HEK293 RL24 IRF3 luciferase reporter, at 10 µM, stronger effect = higher value. (In general: A reporter such as luciferase makes a cellular process visible.)
Test [8] can be described thus: inhibitors of poly I:C-induced TLR3 signaling, primary screen, cell-based, poly I:C stimulus, luciferase, 10K MLSCN set (AID 602277;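 active means inhibition of the reporter signal at or above 50%; inactive means inhibition below 50%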). To be noted: HEK293-TLR3 RL24 IRF3 luciferase reporter, at 10 µM, stronger effect = higher value.

As a reminder, the inhibition is the change of the read-out against control, counted positive when it falls.

Sequence of Muscarinic acetylcholine receptor M4 (Homo sapiens) (P08173 whole entry, looked up): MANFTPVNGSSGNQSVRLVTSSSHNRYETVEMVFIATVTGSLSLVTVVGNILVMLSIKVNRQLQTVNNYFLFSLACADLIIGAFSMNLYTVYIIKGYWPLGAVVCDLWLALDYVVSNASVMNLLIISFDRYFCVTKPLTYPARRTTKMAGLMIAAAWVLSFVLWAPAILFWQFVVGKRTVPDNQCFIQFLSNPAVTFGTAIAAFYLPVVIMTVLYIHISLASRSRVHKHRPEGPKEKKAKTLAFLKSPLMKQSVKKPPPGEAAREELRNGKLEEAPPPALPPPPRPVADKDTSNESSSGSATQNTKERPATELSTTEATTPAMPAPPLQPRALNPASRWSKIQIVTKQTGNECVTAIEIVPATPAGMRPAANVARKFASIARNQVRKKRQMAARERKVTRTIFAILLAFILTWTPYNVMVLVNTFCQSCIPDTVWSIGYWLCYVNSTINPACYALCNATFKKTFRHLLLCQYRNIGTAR
Sequence of Voltage-gated potassium channel subunit beta-2 (Rattus norvegicus) (P62483 whole entry, looked up): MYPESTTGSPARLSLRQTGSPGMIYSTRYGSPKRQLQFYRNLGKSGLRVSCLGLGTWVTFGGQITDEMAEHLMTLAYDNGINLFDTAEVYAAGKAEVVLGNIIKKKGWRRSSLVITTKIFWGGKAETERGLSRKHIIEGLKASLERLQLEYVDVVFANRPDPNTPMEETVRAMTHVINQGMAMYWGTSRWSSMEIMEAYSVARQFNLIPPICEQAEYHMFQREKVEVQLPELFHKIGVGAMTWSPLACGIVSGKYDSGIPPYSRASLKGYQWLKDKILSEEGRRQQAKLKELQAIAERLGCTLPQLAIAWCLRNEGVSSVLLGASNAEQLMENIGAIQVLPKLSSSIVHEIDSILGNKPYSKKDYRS

Take `CCCCN(CC)S(=O)(=O)N1CCC(C(=O)NCc2ccc(F)cc2)CC1`: in test [1], the cell count amounted to 705. Besides, the inhibition was -6.9% (inactive) in test [1], -8% (inactive) in test [3], 12.4% (inactive) in test [7] and 15.9% (inactive) in test [8]. The inhibition of aggregation in test [2] is -1.2% (inactive). In addition, the figures for the nuclei count in test [2] and in test [3] were 96.5% and 113%, respectively. Also, the results for the fluorescence slope in test [4] and in test [6] were -0.594 (inactive) and 0.00507 (inactive), respectively. Further, in test [5], the NADPH fluorescence slope is -2.1e-05 (inactive).
For `CCCn1nc(NS(=O)(=O)c2ccccc2)c2cc3ccccc3nc21`, the cell count in test [1] turned out to be 468. Besides, the inhibition in test [1] was -3.8% (inactive); in test [3], 12% (inactive); in test [7] it was 6.34% (inactive); in test [8] it was 14.1% (inactive). For the same compound, the inhibition of aggregation in test [2] is -8.5% (inactive). Moreover, the results for the nuclei count in test [2] and in test [3] were 110% and 102%, respectively. The fluorescence slope in test [4] was -0.598 (inactive); in test [6] it was 0.00512 (inactive). Further, in test [5], the NADPH fluorescence slope is 2.9e-05 (inactive).
As to `COc1ccc(CCNS(=O)(=O)c2ccc(C(=O)NCc3ccco3)cc2)cc1OC`, the cell count in test [1] was 355. Further, the inhibition is -13.1% (inactive) in test [1], -35.9% (inactive) in test [3], -8.15% (inactive) in test [7] and -15.3% (inactive) in test [8]. Moreover, the inhibition of aggregation in test [2] is 7.4% (inactive). Further, the figures for the nuclei count in test [2] and in test [3] were 94.7% and 66.4%, respectively. The fluorescence slope in test [4] was -0.579 (inactive); in test [6], 0.00625 (inactive). In test [5], the NADPH fluorescence slope was 2.6e-05 (inactive).
For the compound `COC(=O)Cc1c(C)nc2nc(-c3ccco3)[nH]n2c1=O`, the cell count in test [1] is 409. In addition, the inhibition is 1.2% (inactive) in test [1], -28.5% (inactive) in test [3], 9.5% (inactive) in test [7] and 19.1% (inactive) in test [8]. The inhibition of aggregation in test [2] was 5.5% (inactive). The nuclei count was 93.6% in test [2] and 105% in test [3]. Further, the fluorescence slope is -0.467 (inactive) in test [4] and 0.00635 (inactive) in test [6]. The NADPH fluorescence slope in test [5] was -4e-05 (inactive).
`CCOC(=O)N1CCC(NC(=O)C2CCCN2C(=O)OCc2ccccc2)CC1` (centres undefined): the cell count in test [1] came out at 861. The inhibition in test [1] was -0.5% (inactive); in test [3], -19.6% (inactive); in test [7], -11.6% (inactive); in test [8], -1.88% (inactive). The inhibition of aggregation in test [2] was -11.6% (inactive). Also, the figures for the nuclei count in test [2] and in test [3] were 120% and 110%, respectively. The fluorescence slope is -0.561 (inactive) in test [4] and 0.00566 (inactive) in test [6]. Besides, the NADPH fluorescence slope in test [5] was -1.3e-05 (inactive).
Consider `COC(=O)c1ccccc1S(=O)(=O)N(Cc1cc2cc3c(cc2[nH]c1=O)OCO3)C1CCCCC1`, for which, in test [1], the cell count turned out to be 532. Also, the inhibition in test [1] is -3.6% (inactive); in test [3], -71.1% (inactive); in test [7] it was -3.7% (inactive); in test [8] it was -14.5% (inactive). The inhibition of aggregation in test [2] was -4.8% (inactive). Also, the results for the nuclei count in test [2] and in test [3] were 134% and 161%, respectively. Also, the fluorescence slope is -0.487 (inactive) in test [4] and 0.00583 (inactive) in test [6]. Further, the NADPH fluorescence slope in test [5] is -9.9e-05 (inactive).
On to `O=C(NCCN1CCOCC1)c1csc2c1CCCC2`, for which the cell count in test [1] amounted to 643. Moreover, the inhibition in test [1] is -24.5% (inactive); in test [3], -109% (inactive); in test [7], 12.1% (inactive); in test [8], 2.09% (inactive). In addition, the inhibition of aggregation in test [2] is 22.6% (inactive). Besides, the results for the nuclei count in test [2] and in test [3] were 109% and 116%, respectively. The fluorescence slope in test [4] was -0.257 (inactive); in test [6] it was 0.0063 (inactive). In addition, the NADPH fluorescence slope in test [5] is -1.1e-05 (inactive).
As to `COCCOC(=O)C1=C(C)N=c2s/c(=C\c3cccs3)c(=O)n2C1c1cccs1` (centres undefined), in test [1], the cell count worked out at 331. Further, the inhibition is -4.7% (inactive) in test [1], -148% (inactive) in test [3], -5.37% (inactive) in test [7] and -16.7% (inactive) in test [8]. In addition, the inhibition of aggregation in test [2] was -47% (inactive). The nuclei count in test [2] came to 98.1%; in test [3] it was 110%. The values for the fluorescence slope in test [4] and in test [6] were -0.251 (inactive) and 0.00423 (inactive), respectively. For the same compound, the NADPH fluorescence slope in test [5] is -1.4e-05 (inactive).
With `CCc1nnc(NC(=O)CSc2nc3ccccc3s2)s1`, the cell count in test [1] was 604. Further, the inhibition in test [1] was 7.1% (inactive); in test [3], -44% (inactive); in test [7], 11.9% (inactive); in test [8], 12.6% (inactive). Moreover, the inhibition of aggregation in test [2] was -5.7% (inactive). The nuclei count in test [2] was 100%; in test [3], 112%. The fluorescence slope in test [4] was -0.472 (inactive); in test [6] it was 0.00516 (inactive). Besides, in test [5], the NADPH fluorescence slope was -5.3e-05 (inactive).
Regarding `COc1cccc(OC)c1C(=O)Nc1ccccc1N1CCCC1`, the cell count in test [1] came to 417. Besides, the inhibition in test [1] is -3.4% (inactive); in test [3] it was 4.8% (inactive); in test [7], 15.4% (inactive); in test [8], 8.75% (inactive). Besides, the inhibition of aggregation in test [2] is 3.7% (inactive). The nuclei count in test [2] is 92.9%; in test [3] it was 118%. Further, the fluorescence slope in test [4] is -0.474 (inactive); in test [6], 0.00391 (inactive). Further, the NADPH fluorescence slope in test [5] was -5.8e-05 (inactive).
Consider `O=C(NC1CCCC1)c1c[nH]c2ccc(F)cc2c1=O`, for which the cell count in test [1] is 442. Besides, the inhibition is -4% (inactive) in test [1], -16% (inactive) in test [3], -2.78% (inactive) in test [7] and -20.3% (inactive) in test [8]. Also, the inhibition of aggregation in test [2] is -14.3% (inactive). For the same compound, the nuclei count in test [2] came to 118%; in test [3] it was 104%. Besides, the values for the fluorescence slope in test [4] and in test [6] were -0.266 (inactive) and 0.00803 (inactive), respectively. Moreover, the NADPH fluorescence slope in test [5] is -1.4e-05 (inactive).
Consider `FC(F)(F)c1cc(-c2ccco2)nc(-n2nnc3ccccc32)n1`, for which the cell count in test [1] came out at 529. Also, the inhibition in test [1] is -6.9% (inactive); in test [3], -12% (inactive); in test [7] it was 15.2% (inactive); in test [8], 22.4% (inactive). Further, the inhibition of aggregation in test [2] is -8.6% (inactive). In addition, the nuclei count was determined as 109% in test [2] and 101% in test [3]. Further, the fluorescence slope was -0.562 (inactive) in test [4] and 0.00724 (inactive) in test [6]. In test [5], the NADPH fluorescence slope was 1.3e-05 (inactive).
In the case of `CN(C)/C=c1\sc2c(C#N)cc(C(=O)c3ccc(Br)cc3)n2c1=O`, the cell count in test [1] amounted to 398. Also, the inhibition in test [1] was 8.6% (inactive); in test [3], 0.2% (inactive); in test [7] it was -3.73% (inactive); in test [8] it was 19.1% (inactive). In test [2], the inhibition of aggregation is 5.6% (inactive). In addition, the nuclei count in test [2] and in test [3] was 102% each time. Besides, the fluorescence slope in test [4] was -0.439 (inactive); in test [6], -0.00984 (active). The NADPH fluorescence slope in test [5] was -5.9e-05 (inactive).
Consider `Cc1ccc(N2CC(C(=O)N3CCN(C(=O)c4ccco4)CC3)CC2=O)cc1` (centres undefined), for which the cell count in test [1] amounted to 600. For the same compound, the inhibition in test [1] was 2.2% (inactive); in test [3], -39.1% (inactive); in test [7], 17.5% (inactive); in test [8] it was 21.1% (inactive). Further, the inhibition of aggregation in test [2] is -16.3% (inactive). Moreover, the nuclei count in test [2] is 114%; in test [3] it was 100%. Besides, the fluorescence slope was -0.571 (inactive) in test [4] and 0.00509 (inactive) in test [6]. In addition, the NADPH fluorescence slope in test [5] was -5.1e-05 (inactive).
